The list is not random: actives were taken first. Their share in the collection is about 1.4%.
EBNA-1 inhibitor – EBNA-1 DNA-binding inhibitors, primary screen, biochemical, fluorescence polarization. inhibition, % at 14.8 µM. 300,000 tested, 0.34% active; in the data active = inhibition above about 28%
SUMO HTRF inh – inhibitors of in vitro SUMOylation cascade, primary screen, biochemical, HTRF, uHTS. 290,000 tested, 0.36% active. HTRF SUMOylation assay, SAE1/SAE2 + UBC9. inhibition, % at 35 µM. AID 2006, 2009. SUMO-conjugating enzyme UBC9 (Homo sapiens), P63279; in the data active = inhibition above about 50%, passing the limit was not always enough
Target sequence (P63279 whole entry, looked up): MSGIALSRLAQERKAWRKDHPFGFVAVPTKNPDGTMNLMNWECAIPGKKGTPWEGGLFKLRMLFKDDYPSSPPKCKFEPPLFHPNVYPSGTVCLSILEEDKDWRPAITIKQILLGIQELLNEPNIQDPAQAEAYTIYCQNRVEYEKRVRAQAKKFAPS
ZTA counter – blocks Epstein-Barr virus ZTA, an EBNA-1 counter-screen | ZTA-DNA binding, fluorescence polarization | P03206 | inhibition, % at 11 µM | AID 2234 | 320,000 tested, 0.15% active; in the data active = inhibition above about 33%
Target sequence (P03206 whole entry, looked up): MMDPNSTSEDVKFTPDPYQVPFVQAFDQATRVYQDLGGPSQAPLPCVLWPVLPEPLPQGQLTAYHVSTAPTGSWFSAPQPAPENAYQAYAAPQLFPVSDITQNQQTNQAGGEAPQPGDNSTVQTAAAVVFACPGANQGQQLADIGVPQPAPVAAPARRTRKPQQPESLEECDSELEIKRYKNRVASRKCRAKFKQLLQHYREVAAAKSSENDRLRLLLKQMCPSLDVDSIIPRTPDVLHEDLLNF
NS3 helicase inh – inhibitors of HCV NS3 helicase, primary screen, biochemical, Cy5 molecular beacon fluorescence | Hepatitis C virus NS3 helicase | NS3 helicase DNA unwinding | inhibition, % at 10.9 µM | 290,000 tested, 0.56% active | AID 1800, 2009;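 active = inhibition above the mean of all tested compounds plus 3 SD, set per campaign, cut at about 35% in these data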;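 note: 0% = DMSO wells and 100% = thioflavine S control wells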
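Material: hepatitis C virus NS3 helicase domain fragment enzyme; measured by: Cy5 fluorescence, 0 and 60 min reads; control set: DMSO and thioflavine S; incubation: 60 min unwinding reaction at 25 °C after ATP addition; read-out basis: % inhibition from 60/0 min fluorescence ratio, DMSO 0%, thioflavine S 100%; repeats: singlicate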
core dimer inh – inhibitors of HCV core protein dimerization, primary screen, biochemical, TR-FRET, high-throughput; 300,000 tested, 0.33% active; AID 1899, 2009; TR-FRET GST/Flag-core106 dimerization, 1536-well; inhibition, % at 5 µM;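 active = inhibition above the mean of all tested compounds plus 3 SD, set per screening campaign, cut at about 45% in these data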
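System – GST-tagged and Flag-tagged HCV core protein residues 1-106 · Repeats – one well for each compound · Technique – TR-FRET 671 and 617 nm emission · Doses – one concentration, 5 µM, in 0.5% DMSO · Times – 4 h, 22.5 °C incubation · Also added – Eu donor and XL665 acceptor anti-tag antibodies · Measure – percent inhibition of core106 dimerization signal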
The depositor's hits bear a star; · = no result shown.

SMILES | EBNA-1 inhibitor | SUMO HTRF inh | ZTA counter | NS3 helicase inh | core dimer inh
CCOC(=O)C(C(=O)OCC)c1cc(Br)c2noc3c2c1C(=O)c1ccccc1-3 | 4.9 | 87.1* | 6.6 | 16.4 | 14.7
Cc1ccc(S(=O)(=O)N2CCC(C(=O)OCC(=O)NC(C)c3ccc(F)cc3)CC2)cc1C (stereo not drawn) | · | · | 25.4 | · | ·
O=C(c1cc(-c2ccco2)nn1-c1cccc(Cl)c1)N1CCCCC1 | -4.3 | 2.9 | -13.6 | 22.8 | 55.9*
COc1ccc(NC(=O)COc2cccc3c2CCN(C)C3=O)c(OC)c1 | -3.1 | -6.1 | -0.7 | -11.5 | -2.1
CCOC(=O)c1c(-c2ccco2)csc1NC(=O)COC(=O)c1cnc(C)cn1 | -1.4 | · | -19.5 | · | 52.1*
CC(=O)c1ccc2c(c1)C1C=CCC1C(c1ccc(S(=O)(=O)N3CCOCC3)cc1)N2 (stereo not drawn) | 5.0 | 40.0 | 2.2 | 10.5 | 78.8*
COc1ccc(NC(=O)CSC2=C(C#N)C(c3ccco3)C(C(=O)Nc3nc4ccccc4s3)=C(C)N2)cc1 (stereo not drawn) | 6.0 | · | -0.7 | -60.7 | 47.7*
COC(=O)c1cc(Nc2cc(C)c3c(O)cccc3n2)cc(C(=O)OC)c1 | -12.9 | 3.7 | -9.7 | -24.3 | 9.7
Cc1c(C)c2cc(Cl)c(O)c(CN3CCN(C)CC3)c2oc1=O | 0.7 | 52.1* | 12.9 | 10.7 | -8.4
Cc1ccc2nc(NC(=O)c3ccc4ncsc4c3)sc2c1 | -5.6 | 26.1 | -3.6 | 0.1 | 4.2
O=C(O)c1cc(O)c2c(c1)[C@@H]([C@H]1c3cc(C(=O)O)cc(O)c3C(=O)c3c(O[C@@H]4O[C@H](CO)[C@@H](O)[C@H](O)[C@H]4O)cccc31)c1cccc(OC3O[C@H](CO)[C@@H](O)[C@H](O)[C@H]3O)c1C2=O (stereo partly drawn) | 93.9* | · | 15.3 | · | -13.7
Cc1csc(=O)n1CCC(=O)OCC(=O)Nc1ccc(F)c(F)c1F | 10.5 | · | 2.7 | · | 0.9
O=C(O)C1=CC(=C(c2ccc(O)c(C(=O)O)c2)c2ccc(O)c(C(=O)O)c2)C=CC1=O | 92.5* | · | 111.1* | · | 77.2*
O=C(O)CSc1cc(NS(=O)(=O)c2cccc([N+](=O)[O-])c2)c2ccccc2c1O | · | 87.8* | · | 18.6 | ·
CCc1cc(=O)oc2c3c(cc(OCC(=O)NCc4ccccn4)c12)OC(C)(C)CC3 | 7.5 | 39.2 | 0.7 | -21.7 | -1.4
CC(c1nnc(SCC(=O)c2c(N)n(C3CC3)c(=O)[nH]c2=O)n1-c1ccc(F)cc1)N(C)C (stereo not drawn) | · | · | -7.9 | · | ·
N=C1S/C(=C\c2cccc3ccccc23)C(=O)N1c1ccc(F)cc1 | 8.9 | 63.0* | 1.5 | -4.4 | 15.5
Cc1cc(C)c2nc(-c3ccccn3)cc(C(=O)Nc3ccc(S(=O)(=O)Nc4onc(C)c4C)cc3)c2c1 | 2.2 | 35.8 | 26.4 | -15.1 | 59.7*
Nc1c(C(=O)NCc2ccco2)c2nc3ccccc3nc2n1CCc1ccccc1 | · | 99.3* | · | 12.5 | ·
COC/C=C/C1=CC2=CC(=O)C(C)(O)C(=O)C2=CO1 (stereo not drawn) | -4.7 | · | 12.8 | · | 57.6*
O=C(O)c1cc(-c2ccc(/C=C3\NC(=O)N(c4ccccc4)C3=O)o2)ccc1Cl | 4.1 | 20.3 | -0.5 | 17.4 | -2.8
COc1ccc(/C=N/NC(=O)c2ccc(Br)cc2)cc1Cn1cc(Cl)cn1 | 31.6* | 31.8 | 7.1 | -5.6 | 12.4
O=C(CSc1n[nH]c(=O)[nH]c1=O)Nc1ccc2c(c1)C(=O)c1ccccc1C2=O | -4.9 | 87.6* | -16.8 | 2.2 | 41.7
O=C(COc1ccccc1Cl)c1ccc[nH]1 | -17.4 | 45.9 | -4.8 | 3.0 | 67.3*
O=C(CSc1ccccc1)OCC(=O)N1CCN(C(=O)c2ccco2)CC1 | · | · | 13.2 | · | ·
SMILES | EBNA-1 inhibitor | SUMO HTRF inh | ZTA counter | NS3 helicase inh | core dimer inh
Cc1ccc(NS(=O)(=O)c2cccc(C(=O)NCC(c3ccc(F)cc3)N3CCOCC3)c2)cc1 (stereo not drawn) | 2.8 | · | 10.9 | · | 1.5
O=C1C(Cl)=C(NC(=O)c2ccccc2)C(=O)C(Cl)=C1NC(=O)c1ccccc1 | -7.7 | 50.7* | -2.8 | 4.6 | 0.5
Cc1ccc(C)c(CN2C(=O)C3CCCN3c3ccc(S(=O)(=O)N4CCOCC4)cc32)c1 (stereo not drawn) | -19.3 | 20.1 | 3.2 | 0.1 | 51.1*
Cc1cc(-c2csc(NC(=O)c3ccc(=O)[nH]c3)n2)c(C)n1Cc1ccco1 | -0.9 | 93.4* | -14.3 | 20.1 | 48.8*
N#Cc1c(N(CCO)CCO)nc(N)c2c(N)nc3c(c12)CC(=O)N3CC1CCCO1 (stereo not drawn) | -10.8 | 100.9* | -17.8 | -11.7 | -1.2
N#Cc1ccsc1NC(=O)C1CCCN1S(=O)(=O)c1cccs1 (stereo not drawn) | 5.7 | · | 10.7 | · | -2.2
Cc1ccccc1N1CCN(C2=NC(=O)/C(=C\c3cccs3)S2)CC1 | -1.3 | 4.9 | 8.6 | -13.8 | 23.7
Cc1[nH]n(-c2ncc(-c3ccc(Cl)cc3)s2)c(=O)c1C(c1ccc(Cl)cc1)C(C#N)C#N (stereo not drawn) | -2.7 | 70.0* | -5.2 | 27.9 | -8.4
CC1(C)S[C@@H]2[C@H](NC(=O)COc3ccccc3)C(=O)N2C1C(=O)OCC1CCCCC1 (stereo partly drawn) | -6.0 | · | 16.9 | · | 7.3
CN1CCN(C(=O)CSc2nc(-c3cccs3)ccc2C#N)CC1 | -0.5 | 8.5 | -6.1 | 3.0 | 53.0*
CC(/C=N/NC(=O)c1ccccc1F)=C\c1ccccc1 | 2.5 | 3.9 | 2.3 | 4.3 | -2.1
C#CCOCCOCCOCCNc1nc(N2CCN(C(=O)CCCCCCCCCCNC(=O)[C@@H](CCSC)n3cc(CCO)nn3)CC2)nc(N2CCN(C(=O)CCCCCCCCCCNC(=O)[C@H](CCSC)n3cc(CCO)nn3)CC2)n1 | 2.1 | · | -21.9 | · | 13.1
C/C(N)=C(/C#N)C(=O)CSc1nnc(COc2cc(C)ccc2C)o1 | 37.7* | 9.6 | 52.8* | 2.1 | 4.0
CCOC(=O)c1c(NC(=O)COC(=O)c2cnc(C)cn2)sc(C(=O)N(C)C)c1C | 6.7 | · | 2.2 | · | 2.2
CC(=O)Nc1ccc(C(=O)/C=C/c2ccco2)cc1 | 0.7 | 31.4 | 15.8 | 20.4 | 3.6
COc1cccc(OC)c1-c1nn2c(-c3cc(-c4ccccc4)n[nH]3)nnc2s1 | 59.5* | 3.4 | 165.3* | -2.0 | 54.2*
COC(=O)C1Cc2c([nH]c3ccccc23)CN1C(C)=O (stereo not drawn) | -4.5 | 10.6 | 13.3 | 20.9 | -4.1
COCCOC(=O)c1c(C)oc2ccc(OCc3cc(C(=O)OC)oc3C)cc12 | 2.5 | 8.3 | -3.1 | -13.2 | 7.0
COc1cc(NC(=O)C2=C(N3CCOCC3)/C(=C/c3ccc(Cl)cc3)CC2)cc(OC)c1OC | -3.5 | 5.9 | -2.0 | -1.1 | 8.4
O=C(CCc1c[nH]c2ccccc12)NC(Cc1ccccc1)C(=O)O (stereo not drawn) | -6.1 | -0.4 | -5.1 | 13.3 | -21.1
COC(=O)c1cc(COc2ccc3c(c2)oc(=O)c2ccccc23)c(C)o1 | -2.6 | 2.4 | 2.2 | 1.8 | 51.3*
CCOc1ccc(S(=O)(=O)Nc2cc(SCC(=O)O)c(O)c3ccccc23)cc1 | · | 74.6* | · | 17.3 | ·
O=C(Nc1nnc(-c2ccc3c(c2)CCCC3)o1)c1ccccc1 | 0.1 | 4.9 | 9.9 | 20.0 | 18.8

Screening data deposited in PubChem by several laboratories.
